Tb MetRS inh: blocks T. brucei methionyl-tRNA synthetase activity; purified T. brucei MetRS, ATP depletion, Kinase-Glo luminescence; hit rate 0.4% among 360,000; AID 624268; inhibition, % at 11.9 µM;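 active means inhibition above a per-plate cutoff of the control wells' mean inhibition plus 3 SD, cut at about 5.5% in these data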;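 further: 0% = DMSO wells median and 100% = median of wells with control inhibitor compound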
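technique = Kinase-Glo luminescence, ATP depletion format | system = purified MetRS (methionyl-tRNA synthetase) enzyme from Trypanosoma brucei | timing = 15 min preincubation, 2 h reaction, all 25 °C | evaluation = percent inhibition versus plate control medians | dosing = single dose, 11.9 µM final nominal, 0.9% final DMSO | also added = substrates ATP, L-methionine and bulk Escherichia coli tRNA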
MPTP block: blocks calcium-induced mitochondrial swelling | hit rate 1.4% among 360,000 | inhibition, % at 10 µM | isolated mouse mitochondria, Ca2+ swelling absorbance, 30 min;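 active means inhibition of 50% or more, scaled per plate between neutral and stimulator controls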;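 further: 0% = DMSO wells given calcium and 100% = 1 mM EGTA wells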
CHOP inh: inhibitors of CHOP induction in ER stress response. inhibition, % at 10 µM. AID 2732. hit rate 3.8% among 220,000. CHO-K1 CHOP-promoter luciferase, tunicamycin-induced, 15-18 h;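 active means compounds that reduced the stress-induced luciferase reporter signal by more than about 70% of percent inhibition, limit read from the data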;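 further: 0% = tunicamycin plus vehicle and 100% = wells without tunicamycin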
WT yeast gro inh: growth inhibition of WT yeast, mitochondrial fusion screen. mitochondrial fusion phenotypic screen, WT strain. inhibition, % at 10 µM. hit rate 2.1% among 190,000. AID 1362; in the data active means inhibition above about 58%; tested in S. cerevisiae
NR3A LBD binder: modulators (binders) of human NR3A ligand-binding domain. Tm shift relative to glycine control, % at 25 µM. AID 1259313. NR3A LBD differential scanning fluorimetry, Tm shift; 0% = protein alone, 100% = glycine-bound protein. hit rate 2.5% among 340,000;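 active means melting temperature shift of at least 10% of the positive control shift, at one fixed dose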
EBV gp42 inh: EBV gp42 inhibition. Q1HVG2. Fluorescence polarization binding assay, mP read-out. AID 1085. inhibition, % (tested at 21.74 µM). hit rate 0.42% among 220,000; in the data active means inhibition above about 50%
Target sequence (Q1HVG2 whole entry, looked up): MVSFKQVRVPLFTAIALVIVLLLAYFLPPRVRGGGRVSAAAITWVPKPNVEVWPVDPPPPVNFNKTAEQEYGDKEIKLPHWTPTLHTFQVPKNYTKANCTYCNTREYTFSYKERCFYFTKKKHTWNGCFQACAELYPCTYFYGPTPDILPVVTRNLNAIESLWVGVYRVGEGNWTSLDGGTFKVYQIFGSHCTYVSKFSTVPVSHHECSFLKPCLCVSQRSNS
* = called active by the depositor. A selection: hits, their analogues and other compounds. The true share with any hit is near 6.4%.

For Cc1ccc(NC(=O)c2nc[nH]c2C(=O)N2CCN(c3ccccc3)CC2)cc1 the results were Tb MetRS inh 1, MPTP block 1, CHOP inh 34, NR3A LBD binder -6 and EBV gp42 inh -5.
For O=C(Nc1ccc(Br)cc1)c1ccc(N2C(=O)C3CCCCC3C2=O)cc1 (configuration not stated) the results were Tb MetRS inh 0, MPTP block 3 and NR3A LBD binder 5.
Screening O=C(Nc1ccc(-c2csc(Nc3ccccc3)n2)cc1)c1cccc(C(F)(F)F)c1 returned Tb MetRS inh 0, MPTP block 1, CHOP inh 91*, NR3A LBD binder 26* and EBV gp42 inh -24.
Screening CCOC(=O)C1=C(c2ccccc2)NC(SCC(=O)Nc2cccc(C)c2)=C(C#N)C1c1ccco1 (configuration not stated) returned Tb MetRS inh 0, MPTP block 14, CHOP inh 99*, WT yeast gro inh -4, NR3A LBD binder 5 and EBV gp42 inh 2.
Screening CCN(CC(=O)Nc1ccccc1Br)C1CCCCC1 returned Tb MetRS inh 0, MPTP block 0, CHOP inh 73*, WT yeast gro inh 6, NR3A LBD binder -2 and EBV gp42 inh -7.
For O=C(Nc1cccc(Cl)c1)OCc1cnc(Cl)s1 the results were Tb MetRS inh 0, MPTP block 2, CHOP inh 54, WT yeast gro inh 23, NR3A LBD binder -27 and EBV gp42 inh 5.
`CCCNC(=O)c1ccc2nc(-c3ccccc3)c(-c3ccccc3)nc2c1` gave Tb MetRS inh 0, MPTP block 2, CHOP inh 14, WT yeast gro inh -2, NR3A LBD binder -3 and EBV gp42 inh -4.
`COc1ccc(-c2nn(-c3ccccc3)cc2/C=N/NC(=O)c2cccc(S(=O)(=O)Nc3ccccc3Cl)c2)cc1` gave Tb MetRS inh 0, MPTP block 5, CHOP inh 2, WT yeast gro inh -16, NR3A LBD binder 22* and EBV gp42 inh -20.
CC(C)OC(=O)CC(=O)c1sc2nc3c(cc2c1N)CN(C)CC3 was read as CHOP inh -17, WT yeast gro inh -3, NR3A LBD binder -2 and EBV gp42 inh 69*.
`Cc1cc(-c2ccccc2)nc2cc(C(=O)N(Cc3ccccc3)Cc3ccccc3)nn12` gave Tb MetRS inh 0, MPTP block 3, CHOP inh 5, WT yeast gro inh 75*, NR3A LBD binder -1 and EBV gp42 inh -7.
COc1ccc(-c2nnc(SCc3nnc(-c4ccc(Cl)cc4)o3)n2-c2ccccc2)cc1 was read as Tb MetRS inh -1, MPTP block 5, CHOP inh 46, WT yeast gro inh 64*, NR3A LBD binder 0 and EBV gp42 inh -8.
Screening COC(=O)c1c(NC(=O)CN2CCN(Cc3ccc4c(c3)OCO4)CC2)sc(C)c1C returned Tb MetRS inh -2, MPTP block 2, CHOP inh 80*, WT yeast gro inh 48, NR3A LBD binder -1 and EBV gp42 inh -15.
For COc1ccc(C(=O)O/N=C2\C(=O)N(C)c3ccccc32)cc1 the results were Tb MetRS inh 0, MPTP block 2 and NR3A LBD binder 3.
Cc1ccc(S(=O)(=O)N2[C@H](c3ccccc3)CC(=O)[C@@H]3CN(S(=O)(=O)c4ccccc4)[C@H](c4ccccc4)C[C@@H]32)cc1 was read as Tb MetRS inh -1 and MPTP block 0.
For Cc1ccccc1COC(=O)CNC(=O)c1sc2ccccc2c1Cl the results were Tb MetRS inh 0, MPTP block -1 and NR3A LBD binder -2.
Screening O=C(Nc1ccc(NC(=S)NC(=O)c2ccco2)cc1)c1ccccc1 returned Tb MetRS inh -1, MPTP block 4 and NR3A LBD binder 15*.
CCOc1ncccc1C(=O)OCC(=O)c1c(N)n(C)c(=O)n(C)c1=O was read as Tb MetRS inh -2, MPTP block -2, CHOP inh 86*, WT yeast gro inh 13, NR3A LBD binder 1 and EBV gp42 inh -35.
O=C(C1CCCCC1)N1CCC(c2nc3ccccc3[nH]2)CC1 was read as Tb MetRS inh 1, MPTP block 0, CHOP inh 21, WT yeast gro inh -4, NR3A LBD binder 0 and EBV gp42 inh -1.
Cc1ccc(C(=O)N(c2ccccn2)C(C)c2ccco2)cc1 (configuration not stated) was read as Tb MetRS inh -1, MPTP block 0, CHOP inh -10, WT yeast gro inh -9, NR3A LBD binder 2 and EBV gp42 inh -23.
Screening CCCCCn1c(=O)[nH]c2cc(C(=O)N3CCN(Cc4ccc5c(c4)OCO5)CC3)ccc2c1=O returned Tb MetRS inh -3, MPTP block 17, CHOP inh 82*, WT yeast gro inh -25, NR3A LBD binder 3 and EBV gp42 inh 2.
`CC(C)(C)c1ccc(-c2nnc(SC3CCOC3=O)n2Cc2ccccc2)cc1` (configuration not stated) gave Tb MetRS inh -1, MPTP block 1, CHOP inh 37, WT yeast gro inh 53, NR3A LBD binder 13* and EBV gp42 inh 1.
COCCNC(=O)c1c(N)n(-c2cccc(C)c2)c2nc3ccccc3nc12 was read as Tb MetRS inh -1, MPTP block 2, CHOP inh 77*, WT yeast gro inh 33, NR3A LBD binder 1 and EBV gp42 inh 7.
Cc1ccc(-c2nc3cc(Br)cnc3nc2-c2ccc(C)cc2)cc1 was read as Tb MetRS inh -1, MPTP block 7, CHOP inh 4, WT yeast gro inh 77*, NR3A LBD binder -2 and EBV gp42 inh 5.
Screening COc1ccc(OC(=O)CCN2C(=O)C3C4C=CC(C4)C3C2=O)cc1 (configuration not stated) returned Tb MetRS inh 0, MPTP block 1, CHOP inh 3, WT yeast gro inh -16, NR3A LBD binder 0 and EBV gp42 inh -18.
`c1ccc2c(c1)N1CCCN=C1N2CCN1CCCCC1` gave Tb MetRS inh 0, MPTP block 2, CHOP inh -4, WT yeast gro inh 2, NR3A LBD binder 1 and EBV gp42 inh 4.
Cc1ccc(NC(=O)Nc2c(Cl)cccc2Cl)cn1 was read as Tb MetRS inh -1, MPTP block 0, CHOP inh 17, NR3A LBD binder -8 and EBV gp42 inh -9.
`COCCNC(=O)CSc1ccccc1C(=O)O` gave Tb MetRS inh -1, MPTP block -2, CHOP inh 4, WT yeast gro inh 6, NR3A LBD binder -1 and EBV gp42 inh 16.
For C(=N\N(c1ccccc1)c1ccccc1)/c1ccc2c(c1)OCO2 the results were Tb MetRS inh -1, MPTP block 4, CHOP inh 15, WT yeast gro inh 52, NR3A LBD binder -2 and EBV gp42 inh -16.
Screening Cc1cc(C)c(NC(=O)CN2C(=O)NC3(CCc4ccccc43)C2=O)c(Cl)c1 (configuration not stated) returned Tb MetRS inh 0, MPTP block 1 and NR3A LBD binder 1.
For CC(C)(C)NC(=O)NC(=O)COC(=O)Cc1coc2ccc3ccccc3c12 the results were Tb MetRS inh -1, MPTP block -1, CHOP inh 3, WT yeast gro inh 70*, NR3A LBD binder -13 and EBV gp42 inh 3.
For O=[N+]([O-])c1ccc(N/N=C/c2ccc(OCc3cccc4ccccc34)cc2)nc1 the results were Tb MetRS inh -1, MPTP block 3, CHOP inh 54, WT yeast gro inh 17, NR3A LBD binder 28* and EBV gp42 inh -93.
CC(=O)c1c(C)[nH]c(C(=O)NNC(=O)COc2ccc(Cl)cc2C)c1C was read as Tb MetRS inh 0, MPTP block -1 and NR3A LBD binder -2.
